Results taken from ChEMBL document CHEMBL1782009, “Synthesis and characterization of new types of halogenated and alkylated imidazolidineiminothiones and a comparative study of their antitumor, antibacterial, and antifungal activities” (Eur J Med Chem, 2011).
≈ marks a conversion by molar mass, not a printed value.

Tests used:
[1] = system: Staphylococcus aureus; experiment: Antibacterial activity against Staphylococcus aureus NCTC 7447 at 5 mg/ml after 24 hrs by agar disc diffusion method; assay type: functional; details: NCTC 7447, 24 h, read-out: DIZ
In short: (§1)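 Agar well-diffusion using 1 cm wells, each loaded with 100 of compound solution (5 mg/mL in DMF). Bacteria were maintained on nutrient agar and plated as a standard suspension. Plates were incubated 24 h at 35 °C, and inhibition zone diameters were measured.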

[2] = system: HCT-116; experiment: Cytotoxicity against human HCT116 cells assessed as surviving fraction at 5 ug/ml after 48 hrs by SRB assay relative to control; assay type: functional
In short: (§2)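 SRB assay per Skehan: compounds at 5.0, 12.5, 25 and 50 were added to cell monolayers in triplicate wells per dose for 48 h at 37 °C, 5% CO2. Cells were then fixed and stained with SRB, excess stain was removed with acetic acid, and bound dye was recovered in Tris EDTA. Surviving fraction was plotted against concentration, and IC50 was read from the dose–response curves.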

[3] = system: MCF7; experiment: Cytotoxicity against human MCF7 cells after 48 hrs by SRB assay; assay type: functional, cell-based; details: MCF7, 48 h; in short: as §2
[4] = system: MCF7; experiment: Cytotoxicity against human MCF7 cells assessed as surviving fraction at 50 ug/ml after 48 hrs by SRB assay relative to control; assay type: functional; in short: as §2
[5] = system: MCF7; experiment: Cytotoxicity against human MCF7 cells assessed as surviving fraction at 25 ug/ml after 48 hrs by SRB assay relative to control; assay type: functional; in short: as §2
[6] = system: HepG2; experiment: Cytotoxicity against human HepG2 cells assessed as surviving fraction at 5 ug/ml after 48 hrs by SRB assay relative to control; assay type: functional; in short: as §2
[7] = system: Bacillus subtilis; experiment: Antibacterial activity against Bacillus subtilis NCTC 1040 at 5 mg/ml after 24 hrs by agar disc diffusion method; assay type: functional; details: NCTC 1040, 24 h, read-out: DIZ; in short: as §1
[8] = system: Aspergillus flavus; experiment: Antifungal activity against Aspergillus flavus at 5 mg/ml by agar disc diffusion method; assay type: functional; details: read-out: DIZ
[9] = system: HCT-116; experiment: Cytotoxicity against human HCT116 cells assessed as surviving fraction at 25 ug/ml after 48 hrs by SRB assay relative to control; assay type: functional; in short: as §2
[10] = system: HeLa; experiment: Cytotoxicity against human HeLa cells after 48 hrs by SRB assay; assay type: functional, cell-based; in short: as §2
[11] = system: HCT-116; experiment: Cytotoxicity against human HCT116 cells after 48 hrs by SRB assay; assay type: functional, cell-based; details: HCT-116, 48 h; in short: as §2
[12] = system: HeLa; experiment: Cytotoxicity against human HeLa cells assessed as surviving fraction at 5 ug/ml after 48 hrs by SRB assay relative to control; assay type: functional; in short: as §2
[13] = system: HepG2; experiment: Cytotoxicity against human HepG2 cells assessed as surviving fraction at 50 ug/ml after 48 hrs by SRB assay relative to control; assay type: functional; in short: as §2
[14] = system: Micrococcus luteus; experiment: Antibacterial activity against Sarcina lutea ATCC 934 at 5 mg/ml after 24 hrs by agar disc diffusion method; assay type: functional; details: ATCC 934, 24 h, read-out: DIZ; in short: as §1
[15] = system: MCF7; experiment: Cytotoxicity against human MCF7 cells assessed as surviving fraction at 12.5 ug/ml after 48 hrs by SRB assay relative to control; assay type: functional; in short: as §2
[16] = system: HEp-2; experiment: Cytotoxicity against human Hep2 cells assessed as surviving fraction at 50 ug/ml after 48 hrs by SRB assay relative to control; assay type: functional; in short: as §2
[17] = system: Escherichia coli; experiment: Antibacterial activity against Escherichia coli NCTC 10416 at 5 mg/ml after 24 hrs by agar disc diffusion method; assay type: functional; details: NCTC 10416, 24 h, read-out: DIZ; in short: as §1
[18] = system: HeLa; experiment: Cytotoxicity against human HeLa cells assessed as surviving fraction at 12.5 ug/ml after 48 hrs by SRB assay relative to control; assay type: functional; in short: as §2
[19] = system: HeLa; experiment: Cytotoxicity against human HeLa cells assessed as surviving fraction at 50 ug/ml after 48 hrs by SRB assay relative to control; assay type: functional; in short: as §2
[20] = system: HEp-2; experiment: Cytotoxicity against human Hep2 cells assessed as surviving fraction at 12.5 ug/ml after 48 hrs by SRB assay relative to control; assay type: functional; in short: as §2
[21] = system: HEp-2; experiment: Cytotoxicity against human Hep2 cells assessed as surviving fraction at 25 ug/ml after 48 hrs by SRB assay relative to control; assay type: functional; in short: as §2
[22] = system: MCF7; experiment: Cytotoxicity against human MCF7 cells assessed as surviving fraction at 5 ug/ml after 48 hrs by SRB assay relative to control; assay type: functional; in short: as §2
[23] = system: HepG2; experiment: Cytotoxicity against human HepG2 cells assessed as surviving fraction at 25 ug/ml after 48 hrs by SRB assay relative to control; assay type: functional; in short: as §2
[24] = system: HEp-2; experiment: Cytotoxicity against human Hep2 cells after 48 hrs by SRB assay; assay type: functional, cell-based; details: HEp-2, 48 h; in short: as §2
[25] = system: HCT-116; experiment: Cytotoxicity against human HCT116 cells assessed as surviving fraction at 12.5 ug/ml after 48 hrs by SRB assay relative to control; assay type: functional; in short: as §2
[26] = system: HCT-116; experiment: Cytotoxicity against human HCT116 cells assessed as surviving fraction at 50 ug/ml after 48 hrs by SRB assay relative to control; assay type: functional; in short: as §2
[27] = system: HepG2; experiment: Cytotoxicity against human HepG2 cells assessed as surviving fraction at 12.5 ug/ml after 48 hrs by SRB assay relative to control; assay type: functional; in short: as §2
[28] = system: HepG2; experiment: Cytotoxicity against human HepG2 cells after 48 hrs by SRB assay; assay type: functional, cell-based; details: HepG2, 48 h; in short: as §2
[29] = system: HEp-2; experiment: Cytotoxicity against human Hep2 cells assessed as surviving fraction at 5 ug/ml after 48 hrs by SRB assay relative to control; assay type: functional; in short: as §2
[30] = Antitumor activity against mouse EAC cells assessed as inhibition of cell viability at 100 ug/ml by Trypan blue assay; assay type: functional; details: Ehrlich
In short: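 EAC cells were taken by needle aspiration of ascitic fluid from preinoculated mice and diluted 1:10 in saline. Then 0.1 mL of cell suspension, 0.8 mL RPMI 1640 and 0.1 mL compound were incubated 2 h at 37 °C. Dead cells were counted by trypan blue exclusion, and % non-viable = non-viable/total cells × 100.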

[31] = system: Candida albicans; experiment: Antifungal activity against Candida albicans IMRU 3669 at 5 mg/ml by agar disc diffusion method; assay type: functional; details: read-out: DIZ
[32] = system: HeLa; experiment: Cytotoxicity against human HeLa cells assessed as surviving fraction at 25 ug/ml after 48 hrs by SRB assay relative to control; assay type: functional; in short: as §2

## COc1ccc(N2C(=O)N(c3ccc(C)cc3)C(=N)C2=S)c(OC)c1
[1]
  zone of inhibition at 5000 µg/mL: 22 mm
[2]
  Activity: 0.38
[3]
  IC50: 4.34 µg/mL (≈ 12.2 µM)
[4]
  Activity: 0.29
[5]
  Activity: 0.21
[6]
  Activity: 0.6
[7]
  zone of inhibition at 5000 µg/mL: 22.5 mm
[8]
  zone of inhibition at 5000 µg/mL: 14 mm
[9]
  Activity: 0.2
[10]
  IC50: 2.97 µg/mL (≈ 8.36 µM)
[11]
  IC50: 4.04 µg/mL (≈ 11.4 µM)
[12]
  Activity: 0.24
[13]
  Activity: 0.24
[14]
  zone of inhibition at 5000 µg/mL: 25 mm
[15]
  Activity: 0.21
[16]
  Activity: 0.3
[17]
  zone of inhibition at 5000 µg/mL: 25.5 mm
[18]
  Activity: 0.14
[19]
  Activity: 0.26
[20]
  Activity: 0.31
[21]
  Activity: 0.16
[22]
  Activity: 0.43
[23]
  Activity: 0.23
[24]
  IC50: 7.09 µg/mL (≈ 19.9 µM)
[25]
  Activity: 0.15
[26]
  Activity: 0.26
[27]
  Activity: 0.22
[28]
  IC50: 6.78 µg/mL (≈ 19.1 µM)
[29]
  Activity: 0.6
[30]
  inhibition at 100 µg/mL: 70%
[31]
  zone of inhibition at 5000 µg/mL: 17.5 mm
[32]
  Activity: 0.22

## N=C1C(=S)N(c2ccc(Cl)cc2)C(=O)N1Cc1ccccc1
[1]
  zone of inhibition at 5000 µg/mL: 21 mm
[2]
  Activity: 0.24
[3]
  IC50: 4.65 µg/mL (≈ 14.1 µM)
[4]
  Activity: 0.2
[5]
  Activity: 0.16
[6]
  Activity: 0.45
[7]
  zone of inhibition at 5000 µg/mL: 21 mm
[8]
  zone of inhibition at 5000 µg/mL: 18 mm
[9]
  Activity: 0.16
[10]
  IC50: 9.68 µg/mL (≈ 29.4 µM)
[11]
  IC50: 4.19 µg/mL (≈ 12.7 µM)
[12]
  Activity: 0.44
[13]
  Activity: 0.3
[14]
  zone of inhibition at 5000 µg/mL: 20 mm
[15]
  Activity: 0.12
[16]
  Activity: 0.28
[17]
  zone of inhibition at 5000 µg/mL: 22 mm
[18]
  Activity: 0.18
[19]
  Activity: 0.33
[20]
  Activity: 0.22
[21]
  Activity: 0.16
[22]
  Activity: 0.49
[23]
  Activity: 0.21
[24]
  IC50: 3.28 µg/mL (≈ 9.95 µM)
[25]
  Activity: 0.22
[26]
  Activity: 0.28
[27]
  Activity: 0.22
[28]
  IC50: 4.34 µg/mL (≈ 13.2 µM)
[29]
  Activity: 0.24
[30]
  inhibition at 100 µg/mL: 80%
[31]
  zone of inhibition at 5000 µg/mL: 22 mm
[32]
  Activity: 0.29
